Experiment [1] is filed under the species Mus musculus. Kind of experiment: Number of 50-day survivors Out of 10 mice. It counts as functional. The essentials: (§1)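 Female BDF1 mice (19–21 g), 10 per group. Lewis lung carcinoma, 10^5 cells in 0.05 mL, implanted in the right hind leg on day 0, and the leg amputated on day 10. Dosing was 160 mg/kg ip in 0.9% NaCl made daily, either from -1 h on day 0 q2d×5 (preamputation) or from day 11 q2d×4 (postamputation). Survivors were killed and autopsied on day 50, and values were averaged over all 10 mice. ILS ≥25% is taken as activity.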

The species named for experiment [2] is Mus musculus. Put plainly: compound was tested against autopsying on day 50th metastasis( >2 mm size.) in mice. The experiment is classed as functional. The gist of the method: (§2)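 Female BDF1 mice (19–21 g), 10 per group, were implanted with 10^5 Lewis lung cells in the right hind leg on day 0, with leg amputation on day 10. Dosing was 160 mg/kg ip, either from −1 h on day 0 q2d×5 or from day 11 q2d×4, in saline prepared daily. Survivors were killed on day 50, and lung metastases were counted by size. Values are averages over 10 mice, dying and killed.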

The species named for experiment [3] is Mus musculus. Kind of experiment: compound was tested against autopsying on day 50th metastasis( 1-2 mm size.) in mice. It counts as functional. The gist of the method:
as §2

For experiment [4], the species on record is Mus musculus. Put plainly: (§3) Percent of mice without metastasis. It counts as functional.
For experiment [5], the species on record is Mus musculus. Kind of experiment: Compound was tested against autopsying on day 50th metastasis( >2 mm size) in mice. It counts as functional. The gist of the method: as §2
The species entered for experiment [6] is Mus musculus. Put plainly: Average lung weight per mouse was determined. The experiment is classed as functional. The essentials:
(§4)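 Female BDF1 mice (19–21 g) implanted with Lewis lung carcinoma on day 0. The tumour-bearing leg was amputated on day 9 or 10. Dosing was 160 mg/kg ip q2d in 0.9% NaCl. Dying mice were autopsied, and survivors were killed and autopsied on day 50.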

The species entered for experiment [7] is Mus musculus. Kind of experiment: compound was tested against autopsying on day 50th metastasis( <1 mm size.) in mice. The experiment is classed as functional. The gist of the method: as §2
Experiment [8] concerns Mus musculus. Kind of experiment: Median survival time of 10 BDF1 mice was tested after administration of compound (Preamputation schedule 160 mg/kg). The experiment is classed as functional. The essentials: as §1
The species entered for experiment [9] is Mus musculus. Put plainly: Average lung weight per mouse. The experiment is classed as functional. The essentials:
as §4

Experiment [10] is filed under the species Mus musculus. Kind of experiment: Compound was tested against autopsying on day 50th metastasis( 1-2 mm size) in mice. The experiment is classed as functional. The essentials:
as §2

The species entered for experiment [11] is Mus musculus. Put plainly: Average number of metastasis per mouse. The experiment is classed as functional. The essentials: as §4
Experiment [12] is filed under the species Mus musculus. Put plainly: Compound was tested against autopsying on day 50th metastasis( <1 mm size) in mice. The experiment is classed as functional. The gist of the method: as §2
The species named for experiment [13] is Mus musculus. Kind of experiment: Number of 50-day survivors out of 10 mice; 2 mice died out of 6 with one metastasis each (5mm i.d.). The experiment is classed as functional.
For experiment [14], the species on record is Mus musculus. The description is as §3. It counts as functional. The source holds these as a separate data set.
The species entered for experiment [15] is Mus musculus. Put plainly: Average body weight of mice was determined. The experiment is classed as functional. The essentials: (§5)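 Female BDF1 mice (19–21 g), 8–9 per group. Lewis lung carcinoma implanted on day 0 and the leg amputated on day 9. From day 9, 160 mg/kg ip q2d×4, given as a suspension or solution in 0.9% NaCl. Mice dying and those killed on day 50 were autopsied for body weight, lung weight, metastases (<2 or >2 mm) and metastasis incidence. Median survival and ILS were recorded, with ≥25% ILS taken as activity.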

Experiment [16] is filed under the species Mus musculus. Kind of experiment: Number of mice with metastasis Out of 8 mice. It counts as functional. The gist of the method: as §5
For experiment [17], the species on record is Mus musculus. Put plainly: Number of 50-day survivors Out of 8 mice. The experiment is classed as functional. The essentials:
as §5

For experiment [18], the species on record is Mus musculus. Kind of experiment: Compound was tested against autopsying on day 50th metastasis( >2 mm size.) in mice. The experiment is classed as functional. The gist of the method: as §1
Experiment [19] concerns Mus musculus. Kind of experiment: Median survival time of 10 BDF1 mice was tested after administration of compound (Postamputation schedule 160 mg/kg).
The species entered for experiment [20] is Mus musculus. Kind of experiment: Compound was tested against autopsying on day 50th metastasis( <2 mm size.) in mice. It counts as functional. The gist of the method: as §5
The species entered for experiment [21] is Mus musculus. Kind of experiment: Average lung weight of mice was determined. The experiment is classed as functional. The gist of the method:
as §1

Experiment [22] is filed under the species Mus musculus. Put plainly: Percent increase in life span was measured in mice. It counts as functional. The gist of the method:
as §1

Experiment [23] concerns Mus musculus. Put plainly: Median survival time of 10 BDF1 mice was tested for compound (Postamputation schedule 160 mg/kg). The experiment is classed as functional. The essentials:
as §1

The species named for experiment [24] is Mus musculus. Put plainly: Number of 50-day survivors out of 9 mice. The experiment is classed as functional. The essentials:
as §5

For experiment [25], the species on record is Mus musculus. Kind of experiment: Number of 50-day survivors Out of 9 mice. It counts as functional. The gist of the method:
as §5

The species entered for experiment [26] is Mus musculus. Kind of experiment: Compound was tested against autopsying on day 50th metastasis( <2 mm size) in mice. The experiment is classed as functional. The gist of the method: as §5
For experiment [27], the species on record is Mus musculus. Kind of experiment: Number of mice with metastasis Out of 9 mice. The experiment is classed as functional. The essentials: as §5
The species entered for experiment [28] is Mus musculus. Kind of experiment: Number of mice with metastasis out of 9 mice tested. It counts as functional. The essentials:
(§6)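 Female BDF1 mice (19–21 g) were implanted with Lewis lung carcinoma on day 0 and amputated on day 9. Dosing was 160 mg/kg ip from day 9, q2d×4, as a suspension or solution in 0.9% NaCl. Dying mice and mice killed on day 50 were autopsied to count metastases (<2 mm, >2 mm) and mice bearing metastases.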

The species entered for experiment [29] is Mus musculus. Kind of experiment: compound was tested against autopsying on day 50th metastasis( <[…] mm size.) in mice. It counts as functional. The gist of the method:
as §6

The structures appear in SMILES notation. Where “and” joins values, the source holds several entries; their conditions need not be identical. Equal values may be shown once.

The term ILS denotes the gain in survival time of treated over control animals, in per cent.

As for `O=C1CN2CCN3CC(=O)N(CN4CCOCC4)C(=O)[C@H]3C2C(=O)N1CN1CCOCC1` (stereo in doubt; form 2), the N/T in the experiment filed under Mus musculus [1] was 4; in the experiment filed under Mus musculus [13], 6. In addition, the Average No. of metastasis in the experiment filed under Mus musculus [2] is 4.8 count; in the experiment listed under Mus musculus [3], 2.6 count; in the experiment filed under Mus musculus [5], 8.3 count; in the experiment filed under Mus musculus [7] it was 0.3 count; in the experiment listed under Mus musculus [10], 3.5 count; in the experiment filed under Mus musculus [11] it was 12.8 and 7.7. The Average No. of metastasis in the experiment listed under Mus musculus [12] is 1 count. Also, the Mice in the experiment listed under Mus musculus [4] and in the experiment listed under Mus musculus [14] was 40% in each case. For the same molecule, the Lung weight is on record as 641 mg in the experiment listed under Mus musculus [6] and 538 mg in the experiment listed under Mus musculus [9]. The MST in the experiment with Mus musculus [8] stood at 39 days.
For `O=C1CN2CCN3CC(=O)NC(=O)[C@H]3C2C(=O)N1` (stereo partly drawn), the Body weight in the experiment filed under Mus musculus [15] amounted to 17.8 g. The same molecule registered a M/T in the experiment filed under Mus musculus [16] of 5. In the experiment listed under Mus musculus [17], this molecule registered a N/T of 3. Besides, the “Average No. of metastasis” value in the experiment listed under Mus musculus [18] was 14%; in the experiment listed under Mus musculus [20] it was 1%. In the experiment on Mus musculus [19], this molecule gave an MST of 45 days. The molecule further yielded a Lung weight in the experiment listed under Mus musculus [21] of 813 mg. The same molecule displayed an ILS in the experiment filed under Mus musculus [22] of 34%.
On to `O=C1CN2CCN3CC(=O)N(CN4CCOCC4)C(=O)[C@H]3C2C(=O)N1CN1CCOCC1` (stereo in doubt; 3), for which the MST in the experiment on Mus musculus [23] is 35 days; with Mus musculus [8] it was 38.5 days. The Lung weight in the experiment filed under Mus musculus [6] is 754 mg and 752 mg. For the same molecule, the N/T in the experiment listed under Mus musculus [24] and in the experiment listed under Mus musculus [25] was 5 throughout. Besides, the “Average No. of metastasis” value in the experiment listed under Mus musculus [11] was 15 and 13.8; in the experiment listed under Mus musculus [12], 0.2 count. The Mice in the experiment listed under Mus musculus [14] was 30% and 20%.
In the case of `O=C1CN2CCN3CC(=O)NC(=O)[C@@H]3C2C(=O)N1` (stereo partly drawn), the Average No. of metastasis was 2 count in the experiment filed under Mus musculus [26] and 13 count in the experiment filed under Mus musculus [5]. In the experiment listed under Mus musculus [15], the Body weight is 17.7 g. In the experiment with Mus musculus [19], this molecule returned an MST of 39 days. The same molecule came in with a Lung weight in the experiment listed under Mus musculus [21] of 749 mg. Also, in the experiment filed under Mus musculus [22], the ILS is given as 16%. Also, the M/T in the experiment listed under Mus musculus [27] was found to be 7. Further, in the experiment listed under Mus musculus [25], the N/T worked out at 2.
On to `O=C1CN2CCN3CC(=O)N(CN4CCOCC4)C(=O)[C@H]3C2C(=O)N1CN1CCOCC1` (stereo in doubt; form 1), for which, in the experiment filed under Mus musculus [28], the M/T was 1. The Average No. of metastasis in the experiment listed under Mus musculus [2] is 3 count; in the experiment listed under Mus musculus [29], 0 count. Moreover, the Body weight in the experiment listed under Mus musculus [15] is recorded as 19.9 g. This molecule showed an MST in the experiment with Mus musculus [8] of 39 days. The Lung weight in the experiment listed under Mus musculus [21] was 369 mg. Besides, the N/T in the experiment filed under Mus musculus [25] was determined as 7.
For the molecule `O=C1CN2CCN3CC(=O)N(CN4CCOCC4)C(=O)[C@@H]3C2C(=O)N1CN1CCOCC1` (stereo partly drawn), the Average No. of metastasis in the experiment filed under Mus musculus [26] is 0 count; in the experiment listed under Mus musculus [5] it was 9 count. In the experiment filed under Mus musculus [28], this molecule showed a M/T of 4. In the experiment listed under Mus musculus [15], the Body weight turned out to be 19.4 g. In the experiment on Mus musculus [19], this molecule displayed an MST above 50 days. Further, the Lung weight in the experiment listed under Mus musculus [21] turned out to be 564 mg. For the same molecule, the ILS in the experiment listed under Mus musculus [22] is above 49%. In addition, in the experiment listed under Mus musculus [25], the N/T is 5.
